Results as given in ChEMBL document CHEMBL1932977, “Synthesis of pyrazolo[3,4-b]pyridines under microwave irradiation in multi-component reactions and their antitumor and antimicrobial activities - Part 1” (Eur J Med Chem, 2012).
Converted amounts (≈) assume the structure as drawn. The source made the active and inactive calls. The rule behind the calls is not given here.

Experiments:
[1] = tested on: Bacillus; assay: Antibacterial activity against Bacillus at 10 mg/ml after 24 hrs by cut-plug method; assay type: functional
How it was run: (§1)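 Cut-plug agar diffusion. Bacteria grown on nutrient agar and fungi on Sabouraud agar slopes, strains from a university culture collection. Plates seeded with 1 ml of diluted inoculum (10⁷ CFU/ml) spread after solidification. Wells cut and filled with compound in DMSO at 10 mg/ml. Plates incubated at 30 °C for 24 h, then inhibition-zone diameters (mm) measured.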

[2] = tested on: Fusarium oxysporum; assay: Antifungal activity against Fusarium oxysporum at 10 mg/ml after 24 hrs by cut-plug method; assay type: functional; how it was run: as §1
[3] = tested on: Enterobacter cloacae; assay: Antibacterial activity against Enterobacter cloacae at 10 mg/ml after 24 hrs by cut-plug method; assay type: functional; how it was run: as §1
[4] = tested on: HepG2; assay: Cytotoxicity against human HepG2 by sulforhodamie B colorimetric assay; assay type: functional, cell-based
How it was run: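 HEPG2 human liver cancer cells, compound-treated against untreated control. Read by SRB: TCA-fixed cultures stained 30 min with 0.4% w/v SRB in 1% acetic acid, bound dye extracted with 10 mM Tris, optical density read on a plate reader. Surviving fraction as percent growth. IC50 estimated by probit regression.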

[5] = tested on: Escherichia coli; assay: Antibacterial activity against Escherichia coli at 10 mg/ml after 24 hrs by cut-plug method; assay type: functional; how it was run: as §1
[6] = tested on: Penicillium expansum; assay: Antifungal activity against Penicillium expansum at 10 mg/ml after 24 hrs by cut-plug method; assay type: functional; how it was run: as §1
[7] = tested on: Serratia; assay: Antibacterial activity against Serratia at 10 mg/ml after 24 hrs by cut-plug method; assay type: functional; how it was run: as §1
[8] = Homo sapiens, HepG2, read-out: IC50

| Structure (SMILES) | diameter of the inhibition zone (DIZ) [1] | diameter of the inhibition zone (DIZ) [2] | diameter of the inhibition zone (DIZ) [3] | IC50 [4, 8] [µg/mL] | diameter of the inhibition zone (DIZ) [5] | diameter of the inhibition zone (DIZ) [6] | IC50 ([4]; hepg2) | diameter of the inhibition zone (DIZ) [7] |
| --- | --- | --- | --- | --- | --- | --- | --- | --- |
| COc1ccc(-c2c(C#N)c(-c3ccc(F)cc3)nc3c2c(-c2cccnc2)nn3-c2ccccc2)cc1 | inactive | inactive | inactive | 3.43 (≈ 6.89 µM) | inactive | inactive |  |  |
| COc1ccc(-c2c(C#N)c(-c3ccccc3)nc3c2c(-c2cccnc2)nn3-c2ccccc2)cc1 | inactive | inactive | inactive |  | inactive | inactive | Not Active | inactive |
| O=C(O)c1cc(-c2ccccc2)c2c(-c3cccnc3)nn(-c3ccccc3)c2n1 | inactive | inactive | inactive |  | inactive | inactive |  |  |
| COc1ccc(-c2cc(C(=O)O)nc3c2c(-c2cccnc2)nn3-c2ccccc2)cc1 |  |  |  |  |  | inactive |  |  |
| COc1cccc2c1C(=O)c1c(O)c3c(c(O)c1C2=O)C[C@@](O)(C(=O)CO)C[C@@H]3O[C@H]1C[C@H](N)[C@H](O)[C@H](C)O1 [DOXORUBICIN] |  |  |  | 3.73 (≈ 6.86 µM) |  |  |  |  |
| CN(C)c1ccc(-c2cc(C(=O)O)nc3c2c(-c2cccnc2)nn3-c2ccccc2)cc1 | inactive |  |  |  | inactive | inactive |  |  |
| COc1ccc(-c2c(C#N)c(-c3cccnc3)nc3c2c(-c2cccnc2)nn3-c2ccccc2)cc1 |  | inactive | inactive | 3.73 (≈ 7.76 µM) | inactive | inactive |  | inactive |
| COc1ccc(-c2c(C#N)c(-c3ccc(C)cc3)nc3c2c(-c2cccnc2)nn3-c2ccccc2)cc1 | inactive | inactive | inactive | 4.34 (≈ 8.79 µM) |  | inactive |  |  |
| O=C(O)c1cc(-c2ccc(O)cc2)c2c(-c3cccnc3)nn(-c3ccccc3)c2n1 | inactive |  | inactive |  | inactive | inactive |  |  |
| CCN(CC)c1ccc(-c2cc(C(=O)O)nc3c2c(-c2cccnc2)nn3-c2ccccc2)cc1 | inactive |  | inactive |  | inactive | inactive |  | inactive |
| O=C(O)c1cc(-c2ccc(Br)cc2)c2c(-c3cccnc3)nn(-c3ccccc3)c2n1 | inactive | inactive | inactive |  | inactive | inactive |  |  |
| COc1ccc(-c2c(C#N)c(-c3ccc(Cl)cc3)nc3c2c(-c2cccnc2)nn3-c2ccccc2)cc1 | inactive | inactive | inactive | 4 (≈ 7.78 µM) | inactive | inactive |  | inactive |
| COc1ccc(-c2c(C#N)c(-c3ccc([N+](=O)[O-])cc3)nc3c2c(-c2cccnc2)nn3-c2ccccc2)cc1 | inactive | inactive | inactive | 13.5 (≈ 25.7 µM) |  |  |  | inactive |
